# Screening results as filed in PubChem BioAssay.
# TNAP inh noacc = inhibitors of human TNAP without phosphate acceptor | purified TNAP, CDP-star luminescence, 30 min | P05186 | 200,000 compounds, 0.26% hits | inhibition, % at 20 µM;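 active means tissue-nonspecific alkaline phosphatase inhibition above about 50% at 20 µM in the single-dose screen, limit read from the data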;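 further: 0% = DMSO negative control and 100% = EDTA positive control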
# ABCG2 inh = inhibitors of human ABCG2 transporter, ABCB1 counter-screen | IgMXP3 cells, JC-1 efflux, flow cytometry | 190,000 compounds, 0.1% hits | Q9UNQ0 | inhibition, % at 6.6 µM;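 active means inhibition above 80%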;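 further: 0% = DMSO and 100% = nicardipine control wells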
#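 System: two drug-resistant human cell lines, ABCG2 and ABCB1; controls: nicardipine high and DMSO low controls; times: 10 min exposure at 25 °C with rotation, no wash; detection: flow cytometry of retained JC-1 fluorescence; read-out basis: percent efflux inhibition, scaled nicardipine 100% to DMSO 0%; doses: one concentration, 6.6 µM final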
# TNAP inh hiacc = inhibitors of human TNAP at high phosphate acceptor concentration. inhibition, % at 20 µM. P05186. purified TNAP, CDP-star luminescence, 1 M DEA. 200,000 compounds, 0.03% hits;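 active means over 50% inhibition of tissue-nonspecific alkaline phosphatase at 20 µM in the single-dose screen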;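 further: plate controls were DMSO wells for no effect and EDTA-quenched wells as full inhibition for full effect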
# ABCB1 block = blocks JC-1 efflux by human ABCB1 transporter; CCRF-Adr cells, flow cytometry; inhibition, % at 6.6 µM; 190,000 compounds, 0.067% hits; AID 1326; in the data active means inhibition above about 40%;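 further: 0% = vehicle and 100% = reference inhibitor; higher value means more JC-1 retained so stronger ABCB1 efflux block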
# Target sequence (P08183 whole entry, looked up): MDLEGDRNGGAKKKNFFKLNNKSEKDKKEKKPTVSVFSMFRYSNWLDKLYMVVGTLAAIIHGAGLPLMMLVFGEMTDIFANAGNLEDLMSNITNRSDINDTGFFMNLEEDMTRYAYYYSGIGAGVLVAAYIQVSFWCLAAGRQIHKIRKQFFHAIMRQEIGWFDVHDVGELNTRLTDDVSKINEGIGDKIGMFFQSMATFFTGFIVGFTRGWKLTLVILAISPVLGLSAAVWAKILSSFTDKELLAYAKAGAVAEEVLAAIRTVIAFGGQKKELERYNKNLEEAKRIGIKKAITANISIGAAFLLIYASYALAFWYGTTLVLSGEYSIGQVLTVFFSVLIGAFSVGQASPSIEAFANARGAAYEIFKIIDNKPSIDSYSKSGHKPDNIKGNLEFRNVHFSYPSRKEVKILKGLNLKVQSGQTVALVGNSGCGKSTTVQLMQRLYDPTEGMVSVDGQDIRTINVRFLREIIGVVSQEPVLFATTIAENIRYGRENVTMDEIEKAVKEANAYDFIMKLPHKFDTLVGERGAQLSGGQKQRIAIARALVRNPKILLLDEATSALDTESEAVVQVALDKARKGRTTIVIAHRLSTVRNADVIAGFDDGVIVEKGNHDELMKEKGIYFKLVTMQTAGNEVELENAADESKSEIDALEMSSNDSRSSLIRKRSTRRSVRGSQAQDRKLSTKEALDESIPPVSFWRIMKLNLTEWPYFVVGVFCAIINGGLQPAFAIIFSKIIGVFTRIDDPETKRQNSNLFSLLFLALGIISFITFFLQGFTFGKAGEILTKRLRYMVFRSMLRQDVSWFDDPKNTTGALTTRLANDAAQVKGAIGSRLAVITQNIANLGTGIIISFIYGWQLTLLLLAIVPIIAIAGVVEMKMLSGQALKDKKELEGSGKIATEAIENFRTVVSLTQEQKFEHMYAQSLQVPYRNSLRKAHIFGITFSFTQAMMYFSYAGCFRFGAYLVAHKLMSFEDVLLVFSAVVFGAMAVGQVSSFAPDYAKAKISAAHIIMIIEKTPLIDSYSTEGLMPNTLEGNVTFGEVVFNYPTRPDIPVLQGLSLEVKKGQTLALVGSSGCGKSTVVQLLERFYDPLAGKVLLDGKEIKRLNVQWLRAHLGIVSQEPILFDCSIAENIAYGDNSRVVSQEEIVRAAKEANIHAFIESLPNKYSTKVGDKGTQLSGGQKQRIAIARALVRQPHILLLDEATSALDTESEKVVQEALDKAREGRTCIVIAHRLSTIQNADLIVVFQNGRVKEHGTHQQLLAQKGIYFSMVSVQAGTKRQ
# TNAP act hi DEA = activators of human TNAP at high phosphate acceptor concentration | purified TNAP, CDP-star luminescence, 1 M DEA, 30 min; active compounds read high; 0 = EDTA background, 1 = DMSO-only activity | activation factor at 20 µM | 200,000 tested, under 10 active;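 active means activation factor at least 2 at 20 µM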
#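 Test system – human TNAP · Doses – 20 µM single point · Incubation – 30 min, room temperature · Signal – luminescent substrate turnover signal · Read-out basis – activation factor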
# PKD1 inh = blocks activity of human protein kinase D1; PKD1 kinase fluorescence polarization assay; inhibition, % (test concentration not listed); 200,000 compounds, 0.056% hits; AID 797; in the data active means inhibition above about 50%
# ABCB1 single pt = confirmation of human ABCB1 transporter inhibitors, ABCG2 counter-screen; 270 compounds, 7% hits; CCRF-Adr cells, JC-1 efflux, flow cytometry; AID 1451; shares compounds with ABCG2 inh; inhibition, % at 6.6 µM;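 active means inhibition of pump activity above 50%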;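 further: 0% = DMSO and 100% = nicardipine full pump inhibition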
# ABCG2 confirm = inhibits human ABCG2 efflux, confirmed at single point; AID 1453; IgMXP3 cells, JC-1 efflux, flow cytometry; 270 compounds, 6% hits; inhibition, % at 6.6 µM; shares compounds with ABCG2 inh;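 active means inhibition above 50%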;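 further: 0% = DMSO wells and 100% = nicardipine pump inhibitor wells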
# IgMXP3 autofluor = compound fluoresces at 488/530 nm in IgMXP3 cells; fluorescence at 6.6 µM; AID 1480; shares compounds with ABCG2 inh; 270 compounds, 30% hits; compound autofluorescence 488/530 nm, flow; active compounds read high;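 active means fluorescence in ABCG2-expressing cells above the plate's control-well mean plus 3 SD, cut at about 15 in these data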;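 further: median cell fluorescence with compound minus that of DMSO-treated control cells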
# CCRF autofluor = counter-screen for ABCB1 inhibitors: compound fluorescence in CCRF-Adr cells | shares compounds with ABCG2 inh | compound autofluorescence 488/530 nm, flow cytometry; active compounds read high | fluorescence at 6.6 µM | 270 compounds, 30% hits | AID 1483;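 active means fluorescence beyond the plate control mean plus 3 SD, with a fluorescence-to-maximum score over 2, cut at about 25 in these data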
# Numbers without * were called inactive; · = no result shown; + = active, no number. Sampled rows, rich in hits. Any-hit rate of the full collection: about 0.48%.
SMILES,TNAP inh noacc,ABCG2 inh,TNAP inh hiacc,ABCB1 block,TNAP act hi DEA,PKD1 inh,ABCB1 single pt,ABCG2 confirm,IgMXP3 autofluor,CCRF autofluor
CN1CCN(C2=CC3=CC(=C(C#N)C#N)CCC3CC2)CC1 (configuration not stated),-0.7,85.0*,38.6,+,0.6,-2.3,68.4*,53.3*,28.8*,46.8*
O=C(NC(CCl)c1ccccc1)c1ccc(Cl)cc1 (configuration not stated),-7.9,1.2,-2.1,1.0,1,7.8,·,·,·,·
Nn1c(Cc2cccc3ccccc23)nnc1SCc1ccc(Cl)c(Cl)c1,-20.0,81.7*,-6.0,66.5*,1.1,-8.4,1.0,17.4,0.36,-1.94
Cc1ccnc(N/C=C(\C#N)c2nc(-c3cccc(Br)c3)cs2)c1,0.0,43.5,0.5,46.8*,1,1.0,16.4,9.4,41.7*,161*
O=C(Nc1ccc(Cl)cc1C(F)(F)F)c1ccccc1,-10.6,36.2,-1.6,43.5*,1,1.1,0.8,9.4,0.26,-3.44
CCc1ccccc1OCC(=O)NC1CCCC1,-10.8,0.5,-3.2,0.3,1,-6.2,·,·,·,·
N#CC(C#N)=C1C=C2C=C(N3CCOCC3)CCC2CC1 (configuration not stated),-4.8,52.9,35.8,169.4*,0.6,-9.6,11.5,50.3*,7.66,24.9
CC(=O)c1sc(Nc2nc3cc4c(cc3s2)OCO4)nc1C,-147.4,-6.3,3.3,-0.7,1,6.5,·,·,·,·
O=C1c2cccc(OCC(=O)N3CCCc4ccccc43)c2CCN1Cc1cccnc1,-12.7,24.7,-5.2,5.9,1.1,3.4,·,·,·,·
COC(=O)CC1C(=O)NCCN1C(=O)CSc1nnnn1-c1ccc(Cl)cc1 (configuration not stated),-4.2,4.0,-1.6,0.2,1,-1.4,·,·,·,·
O=C1/C(=C/c2ccc(N3CCOCC3)o2)SC(=Nc2ccccc2)N1CCc1c[nH]c2ccccc12,18.0,127.4*,16.9,81.2*,0.8,-1.4,2.6,0.1,76.9*,192*
CCN1CCN(C2=CC3=CC(=C(C#N)C#N)CCC3CC2)CC1 (configuration not stated),3.9,55.4,40.3,69.6*,0.6,-4.8,23.4,45.5,34.7*,92.9*
Cc1ccc(OCCNC(=O)C(=O)NCc2ccco2)cc1,-4.3,2.2,-2.4,0.3,1,-5.5,·,·,·,·
CCOc1cc(N2CCOCC2)c(OCC)cc1NC(=O)COC(=O)c1cc(C)cc(C)c1,3.8,106.0*,5.6,3.6,0.9,-3.5,9.2,44.8,-1.99,-4.29
CN(C)S(=O)(=O)Nc1cc(F)cc(F)c1,-11.1,3.9,-7.8,0.4,1.1,1.3,·,·,·,·
O=S(=O)(Cc1ccccc1Cl)NCCc1ccccc1,1.1,1.0,-1.9,0.0,1,-3.2,·,·,·,·
CCN(CC)c1ccc2cc(-c3nc4ccccc4[nH]3)c(=O)oc2c1,-46.0,65.3,-7.0,39.4,1.1,45.6,-129.0,-14.7,122*,296*
O=C(c1ccccc1)c1ccc(N2CCOCC2)c(NC(=O)c2ccco2)c1,0.8,81.3*,3.9,3.6,1,-3.3,0.4,47.5,0.46,32.9*
OC1(c2cccc(C(F)(F)F)c2)CCN(c2ccc(-c3ccccc3)nn2)CC1,-0.3,92.6*,3.1,1.6,1,-0.8,14.1,37.0,8.36,51.3*
O=C(OCc1cc([N+](=O)[O-])cc2c1OCOC2)c1ccccn1,1.8,4.2,0.2,0.3,1,-7.1,·,·,·,·
OCCC#Cc1ccc(CN2CCN(Cc3ccccc3)C(CCO)C2)cc1 (configuration not stated),-9.4,89.3*,-6.4,13.6,1.1,-3.6,2.8,3.9,4.26,12.8
O=C1CC(N2CCN(c3ccccc3F)CC2)C(=O)N1c1ccc(F)cc1 (configuration not stated),·,·,·,·,·,3.0,·,·,·,·
CCOC(=O)c1sc2cc([N+](=O)[O-])cc(SCC(C)C)c2c1N,5.5,59.9,8.6,31.6,0.9,7.1,23.4,-7.2,81.6*,129*
Cc1c(Cl)c([N+](=O)[O-])nn1CCCC(=O)Nc1cc(Oc2ccccc2)cc([N+](=O)[O-])c1,-0.1,84.9*,-3.8,1.9,1,0.9,18.3,31.2,-0.99,-1.79
O=C1S/C(=C/c2ccc(N3CCOCC3)o2)C(=O)N1Cc1ccc(F)cc1,-5.6,111.4*,14.5,6.8,0.9,-8.9,4.5,-10.3,196*,40.6*
SMILES,TNAP inh noacc,ABCG2 inh,TNAP inh hiacc,ABCB1 block,TNAP act hi DEA,PKD1 inh,ABCB1 single pt,ABCG2 confirm,IgMXP3 autofluor,CCRF autofluor
c1ccc2c(c1)nnn2Cc1nnc2sc(-c3ccncc3)nn12,-5.4,0.9,-4.6,0.0,1,-4.2,·,·,·,·
COc1ccc(C(=O)Oc2cc3c4c(c2)C(C)=CC(C)(C)N4C(=O)C3=O)cc1OC,2.2,90.6*,-0.7,24.4,1,-9.2,20.3,28.5,13.5,7.41
COc1ccc(Cl)cc1NC(=O)COC(=O)CCCN1C(=O)c2ccccc2C1=O,3.1,3.5,3.2,1.5,1,0.7,1.4,19.6,-1.39,0.16
Nc1c(-c2ccccc2)c(CSc2nc3ccccc3[nH]2)nn1-c1ccc(Cl)cc1,-91.1,28.4,-0.7,43.4*,1,1.9,29.1,24.7,-0.69,-3.04
O=C(NC1(C(F)(F)F)NC(=O)N(c2ccc(F)cc2)C1=O)c1cccs1 (configuration not stated),-12.0,5.7,0.9,1.2,1,-3.8,·,·,·,·
NC(=S)N=Nc1c(O)[nH]c2ccc(F)cc12,27.6,80.5,6.4,-0.1,0.9,6.0,0.3,21.4,-1.89,-3.84
O=C(c1cc(-c2ccncc2)nc2ccccc12)N1CCN(c2ccccn2)CC1,-14.6,3.3,-1.3,1.2,1,-12.2,·,·,·,·
COc1ccccc1NC(=O)/C(=C/c1cccc([N+](=O)[O-])c1)c1ccccc1,-6.4,56.8,-3.3,3.2,1,0.8,-0.9,24.4,4.81,12.5
O=[N+]([O-])c1cnc2nc(-c3ccncc3)nn2c1O,10.8,4.9,-7.1,2.2,1.1,2.7,·,·,·,·
CCCCNS(=O)(=O)c1ccc(NC(=O)C(Sc2ccccc2)c2ccccc2)cc1 (configuration not stated),-34.4,-0.6,-2.5,-0.6,1,2.9,·,·,·,·
